Test results reported in ChEMBL document CHEMBL1122173, “Effects of conformationally restricted 4-piperazinyl-10H-thienobenzodiazepine neuroleptics on central dopaminergic and cholinergic systems” (J Med Chem, 1982).

Key:
Mus musculus [1] = assay: Tested for physostigmine lethality at a dose of 5 mg/kg after oral administration in mice; type: functional
Procedure, shortened: (§1)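 Groups of 10 CFW mice (19-26 g) given test compound in distilled water or 0.5% carboxymethylcellulose 1 h (0.5 h for hyoscine) before physostigmine 1 mg/kg ip. Tremor or death scored at 10, 20 and 60 min after physostigmine (dead at 10 min = 4, dead later = 3, marked tremor = 2, slight tremor = 1, no effect = 0). Value is percent reduction in group score versus control group.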

Mus musculus [2] = assay: Tested for physostigmine lethality at a dose of 50 mg/kg after oral administration in mice; type: functional; procedure, shortened: as §1
[3] = target: Muscarinic acetylcholine receptor; assay: Displacement of [3H]QNB from Muscarinic acetylcholine receptor of rat brain membrane
Mus musculus [4] = assay: Tested for physostigmine lethality at a dose of 10 mg/kg after oral administration in mice; type: functional; procedure, shortened: as §1
Mus musculus [5] = assay: Tested for physostigmine lethality at a dose of 25 mg/kg after oral administration in mice; type: functional; procedure, shortened: as §1
Mus musculus [6] = assay: Tested for physostigmine lethality at a dose of 8 mg/kg after oral administration in mice; type: functional; procedure, shortened: as §1
Mus musculus [7] = assay: Tested for physostigmine lethality at a dose of 12 mg/kg after oral administration in mice; type: functional; procedure, shortened: as §1
Mus musculus [8] = assay: Tested for physostigmine lethality at a dose of 2.5 mg/kg after oral administration in mice; type: functional; procedure, shortened: as §1
Mus musculus [9] = assay: Tested for physostigmine lethality at a dose of 15 mg/kg after oral administration in mice; type: functional; procedure, shortened: as §1
Mus musculus [10] = assay: Tested for physostigmine lethality at a dose of 20 mg/kg after oral administration in mice; type: functional; procedure, shortened: as §1

Compound	Protection (Mus musculus [1]) [%]	IC50 [3] [nM]	Protection (Mus musculus [4]) [%]	further results
O=C(CCCN1CCC(O)(c2ccc(Cl)cc2)CC1)c1ccc(F)cc1 [HALOPERIDOL]	0	–	–	–
Cc1sc2c(c1C(C)C)C(N1CCN(C)CC1)=Nc1cc(F)ccc1N2	–	64	–	Protection (Mus musculus [2]): 35%
CN1CCN(C2=Nc3cc(F)ccc3Nc3sccc32)CC1	–	574	–	–
CN1CCN(C2=Nc3cc(F)ccc3Nc3sc4c(c32)CCCC4)CC1	46	34	46	Protection (Mus musculus [5]): 71%
CCc1cc2c(s1)Nc1ccc(F)cc1N=C2N1CCN(C)CC1	–	116	33	Protection (Mus musculus [6]): 18%; Protection (Mus musculus [7]): 75%
CC(C)c1csc2c1C(N1CCN(C)CC1)=Nc1cc(F)ccc1N2	–	26	–	Protection (Mus musculus [2]): 35%
Cc1sc2c(c1C)C(N1CCN(C)CC1)=Nc1cc(F)ccc1N2	33	9	74	Protection (Mus musculus [8]): 5%
CN1CCN(C2=Nc3cc(Cl)ccc3Nc3ccccc32)CC1 [CLOZAPINE]	–	–	–	Protection (Mus musculus [9]): 53%
CCc1c(C)sc2c1C(N1CCN(C)CC1)=Nc1cc(F)ccc1N2	60	26	75	Protection (Mus musculus [10]): 53%
CCc1cc2c(s1)Nc1ccc(F)cc1N=C2N1CCN(C)C(C)C1 (configuration not stated)	–	97	17	Protection (Mus musculus [10]): 42%
Cc1cc2c(s1)Nc1ccc(F)cc1N=C2N1CCN(C)CC1 [FLUMEZAPINE]	64	74	75	Protection (Mus musculus [8]): 50%
CCc1cc2c(s1)Nc1ccc(F)cc1N=C2N1CC(C)N(C)C(C)C1 (configuration not stated)	–	258	–	Protection (Mus musculus [2]): 24%
CCc1cc2c(s1)Nc1ccc(F)cc1N=C2N1CC(C)N(C)CC1C (configuration not stated)	–	247	–	–
Cc1csc2c1C(N1CCN(C)CC1)=Nc1cc(F)ccc1N2	65	101	67	Protection (Mus musculus [8]): 5%
